These results are taken from ChEMBL document CHEMBL1132144, “Synthesis of 9-O-substituted derivatives of 9-hydroxy-5, 6-dimethyl-6H-pyrido[4,3-b]carbazole-1-carboxylic acid (2-(dimethylamino)ethyl)amide and their 10- and 11-methyl analogues with improved antitumor activity” (J Med Chem, 1999).

The structures appear in SMILES notation.

In one test the test system is L1210. Put plainly: Inhibition of murine L1210 leukemia cell proliferation measured by the MTT assay. The format is functional, cell-based. Conditions: Mus musculus. The essentials:
(§1)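 Murine L1210 leukemia and B16 melanoma cells were grown in RPMI 1640 with 10% fetal calf serum, 2 mM L-glutamine, penicillin/streptomycin and 10 mM HEPES (pH 7.4). Cells were exposed to nine serial drug dilutions in triplicate for about four doubling times (L1210 48 h, B16 96 h), then read by microculture tetrazolium (MTT) assay. IC50 is the concentration halving optical density versus untreated controls, averaged over ≥2 independent experiments.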

For test [1], the system named is Mus musculus. The experiment in a line: Percent median survival time of mice injected with P388 leukemia, at a subcutaneous compound dose of 10 mg/kg. It counts as functional.
Test [2] concerns Mus musculus. Put plainly: Long-term survivors among 6 mice infected with B16 melanoma, scored on day 90 at 10 mg/kg dose on day 1. It counts as functional.
A further test has as its system B16. The experiment in a line: Inhibition of murine B16 melanoma cell proliferation measured by the MTT assay. The format is functional, cell-based. Conditions: Mus musculus. The essentials: as §1
Test [3] relates to Mus musculus. The experiment in a line: Percent median survival time of mice injected with B16 melanoma, at a intraperitoneal compound dose of 10 mg/kg.
Test [4] concerns Mus musculus. The experiment in a line: Percent median survival time of mice injected with P388 leukemia, at a intravenous compound dose of 5 mg/kg.
Test [5] has as its system Mus musculus. Put plainly: Long-term survivors among 6 mice infected with P388 leukemia, scored on day 60 at 10 mg/kg dose on day 1. The format is functional. A digest of the protocol:
(§2)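 B6D2F1 mice in groups of 6–7 were inoculated ip on day 0 with 10^6 P388 cells. Dihydrochloride salts were dissolved in water and given iv on day 1 or on days 1, 5 and 9. Doses ranged from a low nontoxic dose to a toxic one. Long-term survivors were counted at day 60.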

The test system of test [6] is Mus musculus. The experiment in a line: Long-term survivors among 13 mice infected with B16 melanoma, scored on day 90 at 0.3-0.6 mg/kg dose.
For test [7], the system named is Mus musculus. Put plainly: Long-term survivors among 12 mice infected with P388 leukemia, scored on day 60 at 20 mg/kg dose. It counts as functional. A digest of the protocol: as §2
Test [8] has as its system Mus musculus. Put plainly: Percent median survival time of mice intraperitoneally injected with P388 leukemia was determined from tested at 20 mg/kg at day1 dose to that of control. It counts as functional. Conditions: route intraperitoneal. A digest of the protocol: (§3)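 P388 leukemia in B6D2F1 mice (groups of 6–7), 10^6 cells inoculated ip on day 0. Dihydrochloride salts were dissolved in water and given iv on day 1 or on days 1, 5, 9. Three doses were tested, then five if active. %T/C = median survival treated/control × 100, reported at the optimal dose (no toxic death, weight loss <20%), from one or two representative experiments.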

Test [9] relates to Mus musculus. Put plainly: Long-term survivors among 12 mice infected with P388 leukemia, scored on day 60 at 10 mg/kg dose. It counts as functional. The essentials:
as §2

In test [10] the test system is Mus musculus. The experiment in a line: Percent median survival time of mice injected with B16 melanoma, at a intraperitoneal compound dose of 0.3-0.6 mg/kg.
The subject of test [11] is Mus musculus. Put plainly: Percent median survival time of mice intraperitoneally injected with P388 leukemia was determined from tested at 10 mg/kg at day1,5,9 dose to that of control. It counts as functional. The essentials: as §3
Test [12] deals with Mus musculus. The experiment in a line: Long-term survivors among 12 mice infected with P388 leukemia, scored on day 60 at 80 mg/kg dose. It counts as functional. A digest of the protocol:
as §2

The test system of test [13] is Mus musculus. The experiment in a line: Percent median survival time of mice injected with B16 melanoma, at a intraperitoneal compound dose of 20 mg/kg.
In test [14] the test system is Mus musculus. The experiment in a line: Percent median survival time of mice intraperitoneally injected with P388 leukemia was determined from tested at 80 mg/kg at day1,5,9 dose to that of control. Conditions: route intraperitoneal. The format is functional. The essentials: as §3
In test [15] the test system is Mus musculus. Put plainly: Long-term survivors among 12 mice infected with P388 leukemia, scored on day 60 at 320 mg/kg dose. The format is functional. The essentials:
as §2

The subject of test [16] is Mus musculus. Put plainly: Percent median survival time of mice intraperitoneally injected with P388 leukemia was determined from tested at 160 mg/kg at day1 dose to that of control. It counts as functional. A digest of the protocol:
as §3

Test [17] deals with Mus musculus. The experiment in a line: Long-term survivors among 6 mice infected with P388 leukemia, scored on day 90 at 20 mg/kg dose. It counts as functional.
Test [18] deals with Mus musculus. The experiment in a line: Long-term survivors among 6 mice infected with P388 leukemia, scored on day 60 at 160 mg/kg dose on day 1, 5, 9. It counts as functional. The essentials: as §2
The subject of test [19] is Mus musculus. Put plainly: Long-term survivors among 6 mice infected with P388 leukemia, scored on day 60 at 160 mg/kg dose on day 1. The format is functional. The essentials:
as §2

The subject of test [20] is Mus musculus. The experiment in a line: Percent median survival time of mice intraperitoneally injected with P388 leukemia was determined from tested at 160 mg/kg at day1,5,9 dose to that of control. It counts as functional. Conditions: route intraperitoneal. The essentials: as §3
Test [21] relates to Mus musculus. Put plainly: Long-term survivors among 12 mice infected with P388 leukemia, scored on day 60 at 240-320 mg/kg dose on day 1. It counts as functional. A digest of the protocol: as §2
Test [22] deals with Mus musculus. Put plainly: Percent median survival time of mice injected with P388 leukemia, at a subcutaneous compound dose of 240-320 mg/kg. The format is functional.
The test system of test [23] is Mus musculus. The experiment in a line: Long-term survivors among 12 mice infected with B16 melanoma, scored on day 90 at 10 mg/kg dose on days 1-9.
The test system of test [24] is Mus musculus. The experiment in a line: Percent median survival time of mice injected with P388 leukemia, at a intravenous compound dose of 80-160 mg/kg.
For test [25], the system named is Mus musculus. The experiment in a line: Percent median survival time of mice intraperitoneally injected with P388 leukemia was determined from tested at 240 mg/kg at day1 dose to that of control. The format is functional. As to conditions: route intraperitoneal. A digest of the protocol:
as §3

For test [26], the system named is Mus musculus. Put plainly: Long-term survivors among 6 mice infected with P388 leukemia, scored on day 60 at 160 mg/kg dose. The format is functional. The essentials: as §2
Test [27] relates to Mus musculus. Put plainly: Long-term survivors among 6 mice infected with P388 leukemia, scored on day 60 at 240 mg/kg dose. The format is functional. A digest of the protocol:
as §2

As a reminder, the IC50 is the midpoint of a concentration-inhibition curve. The term T/C denotes the result in the treated group divided by that in the control group, in per cent. For `Cc1c2ccnc(C(=O)NCCN(C)C)c2cc2c3cc(OC(=O)CCC(=O)OCc4ccccc4)ccc3n(C)c12`, the half-inhibitory concentration (IC50) in the test with L1210 was 47.4 nM; in the test with B16 it was 9.9 nM. The T/C in the test with Mus musculus [1] is 111%; in the test with Mus musculus [3], 169%; in the test with Mus musculus [4], 96%. In addition, the LTS in the test with Mus musculus [2] is 1; in the test on Mus musculus [5], 0.

Consider `Cc1c(O)ccc2c1c1cc3c(C(=O)NCCN(C)C)nccc3c(C)c1n2C`, for which the half-maximal inhibitory concentration (IC50) was found to be 3.5 nM in the test on L1210 and 0.2 nM with B16. In addition, the LTS in the test on Mus musculus [6], in the test on Mus musculus [7] and in the test on Mus musculus [9] was 0 in each case. In addition, the T/C in the test with Mus musculus [8] came out at 211%; with Mus musculus [10] it was 144%; with Mus musculus [11], 223%.

For `Cc1c2ccnc(C(=O)NCCN(C)C)c2cc2c3cc(OC(=O)OCCCC(=O)O)ccc3n(C)c12`, the concentration for half-maximal inhibition (IC50) stood at 64 nM in the test on L1210 and 4.8 nM in the test with B16. Further, the LTS in the test with Mus musculus [12] came to 7; with Mus musculus [15], 8. Further, the values for the T/C with Mus musculus [13] and with Mus musculus [14] were 167% and over 600%, respectively.

For `Cc1c2ccnc(C(=O)NCCN(C)C)c2cc2c3cc(OCCCCC(=O)O)ccc3n(C)c12`, the T/C in the test with Mus musculus [16] is recorded as 107%; in the test on Mus musculus [13], 146%; with Mus musculus [20], 108%. In addition, the figures for the concentration for half-maximal inhibition (IC50) with L1210 and in the test with B16 were 4230 nM and 3470 nM, respectively. Also, the LTS in the test on Mus musculus [17], with Mus musculus [18] and in the test on Mus musculus [19] was 0 in each case.

Take `Cc1c2ccnc(C(=O)NCCN(C)C)c2cc2c3cc(OC(=O)CCCCC(=O)O)ccc3n(C)c12`: the LTS in the test on Mus musculus [21] came out at 16; in the test with Mus musculus [23], 4. Moreover, the IC50 in the test on L1210 was 20.8 nM; in the test with B16, 5 nM. The T/C is given as over 607% in the test on Mus musculus [22], over 352% with Mus musculus [3] and over 607% with Mus musculus [24].

As for `Cc1c2ccnc(C(=O)NCCN(C)C)c2cc2c3cc(OCC(O)CO)ccc3n(C)c12` (stereo not drawn), the T/C with Mus musculus [25] worked out at 127%; in the test on Mus musculus [13] it was 129%; in the test with Mus musculus [20] it was 114%. Also, the IC50 with L1210 came to 500 nM; in the test with B16 it was 954 nM. Further, the LTS in the test on Mus musculus [26] and in the test on Mus musculus [27] was 0 each time.
